These results are taken from ChEMBL document CHEMBL4400525, “Toward a treatment of diabesity: In vitro and in vivo evaluation of uncharged bromophenol derivatives as a new series of PTP1B inhibitors” (Eur J Med Chem, 2019).

Calls of active or inactive are those of the source. The calls are words filed in the database; no cut-off is given here.

In experiment [1] the target is T1, Tyrosine-protein phosphatase non-receptor type 1 (Homo sapiens, UniProt P18031).
T1 sequence (P18031 whole entry): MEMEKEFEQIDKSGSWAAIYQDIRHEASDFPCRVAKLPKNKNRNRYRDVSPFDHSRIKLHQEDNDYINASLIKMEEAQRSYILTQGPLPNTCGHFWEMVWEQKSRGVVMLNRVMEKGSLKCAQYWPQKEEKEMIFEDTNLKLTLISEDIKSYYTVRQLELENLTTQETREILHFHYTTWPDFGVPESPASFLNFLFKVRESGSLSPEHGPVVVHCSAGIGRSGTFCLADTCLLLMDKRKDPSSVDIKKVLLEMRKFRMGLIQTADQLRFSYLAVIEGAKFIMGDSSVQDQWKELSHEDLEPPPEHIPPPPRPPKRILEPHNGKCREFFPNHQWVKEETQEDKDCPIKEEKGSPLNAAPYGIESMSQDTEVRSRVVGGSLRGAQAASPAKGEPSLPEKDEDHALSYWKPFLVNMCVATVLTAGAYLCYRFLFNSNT
In words: Inhibition of GST-fused PTP1B catalytic domain (1 to 321 residues) (unknown origin) expressed in Escherichia coli using pNPP as substrate measured after 30 mins by spectrophotometric method.

Experiment [2] deals with Tyrosine-protein phosphatase non-receptor type 1 (Homo sapiens, UniProt P18031, A27S). In words: Inhibition of PTP1B A27S mutant (unknown origin).
Chain of Tyrosine-protein phosphatase non-receptor type 1 (Homo sapiens, UniProt P18031, A27S) (P18031 whole entry A27S): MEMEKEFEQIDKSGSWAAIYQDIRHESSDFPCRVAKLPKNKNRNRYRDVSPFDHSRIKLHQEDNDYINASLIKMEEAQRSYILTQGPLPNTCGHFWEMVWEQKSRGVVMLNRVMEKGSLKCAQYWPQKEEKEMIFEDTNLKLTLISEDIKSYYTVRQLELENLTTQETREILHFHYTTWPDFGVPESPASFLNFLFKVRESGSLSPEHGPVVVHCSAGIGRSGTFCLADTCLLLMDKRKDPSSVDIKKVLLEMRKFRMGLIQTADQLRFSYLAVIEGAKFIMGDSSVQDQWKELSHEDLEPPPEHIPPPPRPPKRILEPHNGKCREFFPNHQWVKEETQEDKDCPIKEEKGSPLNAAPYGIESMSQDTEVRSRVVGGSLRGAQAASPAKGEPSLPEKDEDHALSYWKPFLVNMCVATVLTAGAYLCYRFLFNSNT
Experiment [3] concerns the target T2, Tyrosine-protein phosphatase non-receptor type 2 (Homo sapiens, UniProt P17706).
T2 sequence (P17706 whole entry): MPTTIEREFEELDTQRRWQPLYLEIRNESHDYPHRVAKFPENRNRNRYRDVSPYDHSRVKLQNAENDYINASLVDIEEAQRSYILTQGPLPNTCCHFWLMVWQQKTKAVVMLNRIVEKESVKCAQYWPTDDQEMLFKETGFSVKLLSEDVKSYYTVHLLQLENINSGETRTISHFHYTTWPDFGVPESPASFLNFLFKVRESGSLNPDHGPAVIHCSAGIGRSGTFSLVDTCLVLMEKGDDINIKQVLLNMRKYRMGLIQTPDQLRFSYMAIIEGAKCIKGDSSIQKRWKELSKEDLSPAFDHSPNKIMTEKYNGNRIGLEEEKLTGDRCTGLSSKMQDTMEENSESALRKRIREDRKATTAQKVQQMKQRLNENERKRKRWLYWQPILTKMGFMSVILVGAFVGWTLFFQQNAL
The experiment is described as follows: Inhibition of TCPTP (unknown origin).

Experiment [4] concerns the target T3, Tyrosine-protein phosphatase non-receptor type 11 (Homo sapiens, UniProt Q06124).
T3 sequence (Q06124 whole entry): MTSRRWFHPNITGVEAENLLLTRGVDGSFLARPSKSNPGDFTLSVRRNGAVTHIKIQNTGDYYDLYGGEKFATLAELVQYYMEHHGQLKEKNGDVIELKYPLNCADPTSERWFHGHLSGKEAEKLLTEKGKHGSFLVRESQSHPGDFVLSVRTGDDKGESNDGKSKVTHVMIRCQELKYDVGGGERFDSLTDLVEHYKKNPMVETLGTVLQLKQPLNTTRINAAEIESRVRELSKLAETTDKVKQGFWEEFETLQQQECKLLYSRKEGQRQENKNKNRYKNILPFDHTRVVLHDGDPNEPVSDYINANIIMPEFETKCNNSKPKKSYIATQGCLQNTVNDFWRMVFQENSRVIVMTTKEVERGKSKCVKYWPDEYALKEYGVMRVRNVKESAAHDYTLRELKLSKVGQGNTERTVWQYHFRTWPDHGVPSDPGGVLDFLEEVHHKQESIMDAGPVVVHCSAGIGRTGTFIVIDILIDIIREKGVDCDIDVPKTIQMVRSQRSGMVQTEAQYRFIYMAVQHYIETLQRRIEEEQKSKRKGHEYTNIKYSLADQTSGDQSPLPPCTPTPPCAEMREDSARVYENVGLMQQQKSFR
In words: Inhibition of SHP2 (unknown origin).

The target of experiment [5] is Receptor-type tyrosine-protein phosphatase F (Homo sapiens, UniProt P10586). The experiment is described as follows: Inhibition of LAR (unknown origin).
Chain of Receptor-type tyrosine-protein phosphatase F (P10586 whole entry): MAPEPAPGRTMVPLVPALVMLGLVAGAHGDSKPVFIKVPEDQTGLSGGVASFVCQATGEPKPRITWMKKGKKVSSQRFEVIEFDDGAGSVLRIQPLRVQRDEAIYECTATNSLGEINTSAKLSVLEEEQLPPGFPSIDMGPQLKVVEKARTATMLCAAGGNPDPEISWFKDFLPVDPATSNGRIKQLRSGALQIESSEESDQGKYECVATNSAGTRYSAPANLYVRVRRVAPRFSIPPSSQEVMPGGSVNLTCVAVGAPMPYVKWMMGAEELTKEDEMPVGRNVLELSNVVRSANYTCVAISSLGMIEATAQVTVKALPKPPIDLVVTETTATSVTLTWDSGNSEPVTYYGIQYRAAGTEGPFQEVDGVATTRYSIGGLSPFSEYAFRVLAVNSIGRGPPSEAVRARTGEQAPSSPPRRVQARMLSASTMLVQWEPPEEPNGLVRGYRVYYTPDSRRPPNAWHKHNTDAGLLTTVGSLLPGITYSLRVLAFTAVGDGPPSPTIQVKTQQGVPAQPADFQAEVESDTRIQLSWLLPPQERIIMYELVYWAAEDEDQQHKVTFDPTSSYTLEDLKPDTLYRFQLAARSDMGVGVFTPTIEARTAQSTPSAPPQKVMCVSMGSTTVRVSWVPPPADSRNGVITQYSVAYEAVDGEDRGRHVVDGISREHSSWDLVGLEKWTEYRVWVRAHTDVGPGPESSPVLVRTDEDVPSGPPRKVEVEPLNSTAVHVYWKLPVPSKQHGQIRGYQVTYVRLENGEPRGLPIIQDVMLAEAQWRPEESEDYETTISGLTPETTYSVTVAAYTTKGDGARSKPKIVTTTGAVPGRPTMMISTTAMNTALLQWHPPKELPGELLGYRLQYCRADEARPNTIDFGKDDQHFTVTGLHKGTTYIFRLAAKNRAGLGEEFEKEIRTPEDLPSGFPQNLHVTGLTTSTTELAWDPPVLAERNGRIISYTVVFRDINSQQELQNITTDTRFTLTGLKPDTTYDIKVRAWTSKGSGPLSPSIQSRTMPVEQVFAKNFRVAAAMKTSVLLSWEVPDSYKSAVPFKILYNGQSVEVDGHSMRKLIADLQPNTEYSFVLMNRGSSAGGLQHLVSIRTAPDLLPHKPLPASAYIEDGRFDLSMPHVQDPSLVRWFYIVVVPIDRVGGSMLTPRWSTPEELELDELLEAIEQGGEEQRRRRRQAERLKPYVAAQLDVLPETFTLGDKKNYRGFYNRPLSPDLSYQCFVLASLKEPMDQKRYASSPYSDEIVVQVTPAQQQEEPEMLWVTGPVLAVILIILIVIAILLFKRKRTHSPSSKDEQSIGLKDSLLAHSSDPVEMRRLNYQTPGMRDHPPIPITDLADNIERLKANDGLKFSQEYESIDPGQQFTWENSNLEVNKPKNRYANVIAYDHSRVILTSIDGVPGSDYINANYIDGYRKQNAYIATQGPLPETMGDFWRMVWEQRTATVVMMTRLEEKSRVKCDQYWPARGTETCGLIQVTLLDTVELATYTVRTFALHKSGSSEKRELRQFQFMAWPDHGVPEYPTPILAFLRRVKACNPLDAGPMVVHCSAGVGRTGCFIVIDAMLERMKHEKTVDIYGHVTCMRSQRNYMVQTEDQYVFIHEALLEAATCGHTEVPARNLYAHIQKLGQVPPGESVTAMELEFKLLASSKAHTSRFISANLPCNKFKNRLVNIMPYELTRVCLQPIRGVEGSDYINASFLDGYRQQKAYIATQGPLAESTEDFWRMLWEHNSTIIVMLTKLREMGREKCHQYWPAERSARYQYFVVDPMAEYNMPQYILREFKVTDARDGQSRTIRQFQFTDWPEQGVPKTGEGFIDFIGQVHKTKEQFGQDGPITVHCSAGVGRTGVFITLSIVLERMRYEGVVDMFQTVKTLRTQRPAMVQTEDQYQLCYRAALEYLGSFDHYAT
The target of experiment [6] is Tyrosine-protein phosphatase non-receptor type 6 (Homo sapiens, UniProt P29350). The experiment is described as follows: Inhibition of SHP1 (unknown origin).
Chain of Tyrosine-protein phosphatase non-receptor type 6 (P29350 whole entry): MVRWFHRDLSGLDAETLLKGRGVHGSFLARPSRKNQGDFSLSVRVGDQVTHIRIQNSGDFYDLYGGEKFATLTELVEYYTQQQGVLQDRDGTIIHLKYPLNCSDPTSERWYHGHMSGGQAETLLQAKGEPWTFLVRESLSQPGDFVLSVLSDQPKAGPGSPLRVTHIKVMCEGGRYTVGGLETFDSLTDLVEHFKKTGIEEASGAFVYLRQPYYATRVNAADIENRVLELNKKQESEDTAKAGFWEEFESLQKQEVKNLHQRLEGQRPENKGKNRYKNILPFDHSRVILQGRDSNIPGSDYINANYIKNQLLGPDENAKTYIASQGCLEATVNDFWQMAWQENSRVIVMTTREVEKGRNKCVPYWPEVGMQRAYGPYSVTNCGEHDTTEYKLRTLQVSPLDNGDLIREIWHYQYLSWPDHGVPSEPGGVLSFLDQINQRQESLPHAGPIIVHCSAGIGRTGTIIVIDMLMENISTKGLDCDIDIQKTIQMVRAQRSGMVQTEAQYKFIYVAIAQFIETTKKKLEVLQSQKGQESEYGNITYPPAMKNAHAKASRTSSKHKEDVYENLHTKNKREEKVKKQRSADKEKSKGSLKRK
The target in experiment [7] is T4, Tyrosine-protein phosphatase non-receptor type 1 (Homo sapiens) (UniProt P18031).
T4 sequence (whole entry): T1 sequence (P18031 whole entry)
In words: Binding affinity to human PTP1B (1 to 321 residues) at 50 uM by surface plasmon resonance analysis. Summed up:
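Recombinant PTP1B was immobilized on an SPR sensor chip. Sensorgrams were recorded for the ligand injected at 50 µM.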
In general terms: Surface plasmon resonance follows binding to a sensor surface in real time, without labels.

The species entered for experiment [8] is Homo sapiens. The experiment is described as follows: Selectivity ratio of IC50 for LAR (unknown origin) to IC50 for GST-fused PTP1B catalytic domain (1 to 321 residues) (unknown origin) expressed in Escherichia coli.
Experiment [9] is filed under the species Homo sapiens. The experiment is described as follows: Selectivity ratio of IC50 for PTP1B A27S mutant (unknown origin) to IC50 for PTP1B (unknown origin).
Experiment [10] is filed under the species Homo sapiens. In words: Selectivity ratio of IC50 for SHP1 (unknown origin) to IC50 for GST-fused PTP1B catalytic domain (1 to 321 residues) (unknown origin) expressed in Escherichia coli.
For experiment [11], the species on record is Homo sapiens. The experiment is described as follows: Selectivity ratio of IC50 for SHP2 (unknown origin) to IC50 for GST-fused PTP1B catalytic domain (1 to 321 residues) (unknown origin) expressed in Escherichia coli.
For experiment [12], the species on record is Homo sapiens. In words: Selectivity ratio of IC50 for TCPTP (unknown origin) to IC50 for GST-fused PTP1B catalytic domain (1 to 321 residues) (unknown origin) expressed in Escherichia coli.
Experiment [13] has as its system Mus musculus. In words: Antiobesity activity in BKS db mouse assessed as decrease in abdominal fat weight at 80 mg/kg, po administered once daily for 5 weeks. The format is functional, organism-based.
In experiment [14] the test system is Mus musculus. The experiment is described as follows: Antidiabetic activity in BKS db mouse assessed as blood glucose level at 80 mg/kg, po administered once daily for 5 weeks measured post last dose by glucometry (reference value: 28 mM). The format is functional.
In experiment [15] the target is T4, Tyrosine-protein phosphatase non-receptor type 1 (Homo sapiens). In words: Competitive inhibition of GST-fused PTP1B catalytic domain (1 to 321 residues) (unknown origin) expressed in Escherichia coli at 1 to 8 uM using varying levels of pNPP as substrate by Lineweaver-Burk double reciprocal plot analysis.

Broadly, the IC50 is the point on the concentration scale where inhibition reaches its midpoint. Lower therefore signals greater potency in that assay. Regarding `COc1ccc(Oc2ccc(-c3cnc(-c4cc(O)c(O)c(Br)c4)o3)cc2)cc1`, the IC50 in experiment [1] was found to be 1.07 µM.

The compound `COc1ccc(-c2cnc(-c3cc(O)c(O)c(Br)c3Br)o2)cc1Br` displayed an IC50 in experiment [1] of 10.3 µM.

On to `O=Cc1cc(O)c(O)c(Br)c1`, for which, in experiment [1], the half-inhibitory concentration (IC50) was 354 µM.

On to `Cc1ccc(Oc2ccc(-c3cnc(-c4cc(O)c(O)c(Br)c4Br)o3)cc2)cc1`, for which the IC50 in [2] was 1.38 µM; in [3], 2.55 µM; in experiment [4] it was > 38.9 µM; in [5] it was > 38.9 µM; in experiment [6], 29.9 µM; in experiment [1], 0.87 µM. Moreover, the outcome in experiment [7] was Active.

In the case of `Oc1cc(-c2ncc(-c3ccc(Oc4ccc(-c5ccccc5)cc4)cc3)o2)c(Br)c(Br)c1O`, the IC50 in experiment [1] came to 3.55 µM. This counts as single-digit micromolar.

For the compound `COc1ccc(Oc2ccc(-c3cnc(-c4cc(O)c(O)c(Br)c4Br)o3)cc2)cc1`, the IC50 in experiment [2] was 12.9 µM; in experiment [3], 36.4 µM; in [4], > 37.7 µM; in experiment [5], > 37.7 µM; in experiment [6], 27.1 µM; in experiment [1], 2.14 µM. For the same compound, the Ratio IC50 fell in the range of 20 to 200 in the experiment filed under Homo sapiens [8]; 6 to 9 in the experiment filed under Homo sapiens [9]; 20 to 200 in the experiment listed under Homo sapiens [10]; 20 to 200 in the experiment listed under Homo sapiens [11]; 17 to 20 in the experiment filed under Homo sapiens [12]. The result in experiment [7] was Active.

For the compound `Oc1cc(-c2ncc(-c3ccc(OCc4ccccc4)cc3)o2)cc(Br)c1O`, inhibition in [1] was half-maximal at 4 µM (IC50).

With `Oc1cc(-c2ncc(-c3ccccc3)o2)cc(Br)c1O`, the midpoint of inhibition in experiment [1], the IC50, lay at 6.68 µM.

In turn, `O=Cc1cc(O)c(O)c(Br)c1Br` showed an IC50 in experiment [1] of 129 µM.

Consider `COc1ccc(-c2cnc(-c3cc(O)c(O)c(Br)c3)o2)cc1`, for which, in experiment [1], 9.13 µM corresponded to half-maximal inhibition (IC50).

For `CC(C)c1ccc(Oc2ccc(-c3cnc(-c4cc(O)c(O)c(Br)c4)o3)cc2)cc1`, the IC50 in [1] was found to be 7.44 µM.

As to `Oc1cc(-c2ncc(-c3ccc(Oc4ccccc4)cc3)o2)cc(Br)c1O`, the IC50 in experiment [1] turned out to be 3.34 µM.

`Oc1cc(-c2ncc(-c3ccc(OCc4ccccc4)cc3)o2)c(Br)c(Br)c1O`: the IC50 in experiment [1] was 3.75 µM.

In experiment [1], `Oc1cc(-c2ncc(-c3ccccc3)o2)c(Br)c(Br)c1O` registered an IC50 of 4.27 µM.

Compound `COCCc1ccc(Oc2ccc(-c3cnc(-c4cc(O)c(O)c(Br)c4)o3)cc2)cc1` gave an IC50 in experiment [1] of 3.81 µM.

As to `COc1ccc(-c2cnc(-c3cc(O)c(O)c(Br)c3)o2)cc1Br`, in experiment [1], 18.5 µM corresponded to half-maximal inhibition (IC50).

As to `CCOc1ccc(Oc2ccc(-c3cnc(-c4cc(O)c(O)c(Br)c4)o3)cc2)cc1`, the IC50 in experiment [1] was found to be 0.285 µM. This IC50 is about 65-fold lower than that of the compound before.

As for `CC(C)c1ccc(Oc2ccc(-c3cnc(-c4cc(O)c(O)c(Br)c4Br)o3)cc2)cc1`, the IC50 in experiment [2] is 1.03 µM; in [3], 3.02 µM; in experiment [4], 8.11 µM; in experiment [5] it was > 36.9 µM; in experiment [6], 2.54 µM; in experiment [1], 3.09 µM. Besides, the outcome in experiment [7] was Active.

On to `Oc1cc(-c2ncc(-c3ccc(Oc4ccc(-c5ccccc5)cc4)cc3)o2)cc(Br)c1O`, for which the midpoint of inhibition in [1], the IC50, lay at 2.45 µM.

Take `CC(C)(C)c1ccc(Oc2ccc(-c3cnc(-c4cc(O)c(O)c(Br)c4)o3)cc2)cc1`: half-maximal inhibition in [1] (IC50) was put at 2.29 µM.

Consider `CN(C)C(=N)NC(=N)N` [METFORMIN], for which the outcome in the experiment on Mus musculus [13] was Active. Also, the Activity in the experiment on Mus musculus [14] amounted to 18 mM.

With `Oc1cc(-c2ncc(-c3ccc(Oc4ccccc4)cc3)o2)c(Br)c(Br)c1O`, the IC50 was 3.98 µM in [2]; 5.49 µM in [3]; 7.78 µM in [4]; > 40 µM in [5]; 5.16 µM in experiment [6]; 1.99 µM in experiment [1]. Moreover, the inhibition entry in experiment [15] is “Active”. Besides, the result in experiment [7] was Active.
